In ChEMBL document CHEMBL1142664, “Synthesis and biological evaluation of a new series of 2,3,5-substituted [1,2,4]-thiadiazoles as modulators of adenosine A1 receptors and their molecular mechanism of action” (J Med Chem, 2005):

Experiments:
[1] = molecular target: T1, Adenosine receptor A1 (Homo sapiens) (UniProt P30542); experiment: Inhibition of [3H]CCPA binding to human Adenosine A1 receptor at 10e-7 M
T1 sequence (whole entry): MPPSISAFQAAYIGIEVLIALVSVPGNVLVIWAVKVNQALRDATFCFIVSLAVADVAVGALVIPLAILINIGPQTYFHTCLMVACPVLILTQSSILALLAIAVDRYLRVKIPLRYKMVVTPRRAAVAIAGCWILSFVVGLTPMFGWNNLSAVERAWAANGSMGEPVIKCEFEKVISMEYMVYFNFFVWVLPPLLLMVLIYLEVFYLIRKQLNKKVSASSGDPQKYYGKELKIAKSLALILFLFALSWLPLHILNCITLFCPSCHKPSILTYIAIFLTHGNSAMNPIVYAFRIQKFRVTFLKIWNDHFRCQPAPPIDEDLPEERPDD
In short: (§1)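 Human A1 receptors expressed in CHO-cell membranes, incubated 60 min at 25 °C in 50 mM Tris-HCl (pH 7.4) with the compound at a fixed concentration. Conditions were [3H]CCPA ~1.0 nM with 20 µg protein, or [3H]DPCPX ~1.6 nM with 10 µg protein. Nonspecific binding was defined with 10 µM DPCPX, and samples were filtered and counted. Results are % specific binding remaining, as means of three experiments in duplicate.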

[2] = molecular target: T1, Adenosine receptor A1 (Homo sapiens); experiment: Inhibition of [3H]DPCPX binding to human Adenosine A1 receptor at 10e-6 M; in short: as §1
[3] = molecular target: T1, Adenosine receptor A1 (Homo sapiens); experiment: Inhibition of [3H]CCPA binding to human Adenosine A1 receptor at 10e-6 M; in short: as §1
[4] = molecular target: T1, Adenosine receptor A1 (Homo sapiens); experiment: Association half life for [3H]CCPA binding to Adenosine A1 receptor in the presence of compound
In short: (§2)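 Kinetics on membranes (30 µg) from CHO cells expressing recombinant human A1 receptors, using [3H]CCPA at 1 nM, with or without compound. Association was started by adding membranes to the radioligand. For dissociation, membranes were preloaded with radioligand for 60 min at 25 °C, then 100 µM 8-cyclopentyltheophylline was added. Bound ligand was separated by GF/B filtration and counted by scintillation; t1/2 and rate constants were derived.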

[5] = molecular target: T1, Adenosine receptor A1 (Homo sapiens); experiment: Association constant for [3H]CCPA binding to Adenosine A1 receptor in the presence of compound; in short: as §2
[6] = molecular target: T1, Adenosine receptor A1 (Homo sapiens); experiment: Dissociation constant for [3H]-CCPA binding to Adenosine A1 receptor in the presence of compound; in short: as §2
[7] = molecular target: T1, Adenosine receptor A1 (Homo sapiens); experiment: Dissociation half life of [3H]CCPA binding to Adenosine A1 receptor; in short: as §2
[8] = molecular target: T1, Adenosine receptor A1 (Homo sapiens); experiment: Association half life for [3H]-CCPA binding to Adenosine A1 receptor in the presence of compound; in short: as §2
[9] = molecular target: T1, Adenosine receptor A1 (Homo sapiens); experiment: Dissociation half life for [3H]CCPA binding to Adenosine A1 receptor in the presence of compound; in short: as §2

| Specific binding [1] [%] | Specific binding [2] [%] | Specific binding [3] [%] | T1/2 [4] [min] | k on [5] [M⁻¹ s⁻¹] | Koff [6] [s⁻¹] | T1/2 [7] [min] | T1/2 [8] [min] | T1/2 [9] [min] | SMILES |
| --- | --- | --- | --- | --- | --- | --- | --- | --- | --- |
| 100 | 125 | 24 | – | – | – | – | – | – | CC/N=c1/nc(-c2ccccc2)n(-c2cccc(C)c2)s1 |
| 101 | 124 | 43 | – | – | – | – | – | – | c1ccc(C/N=c2\nc(-c3ccccc3)n(-c3ccccc3)s2)cc1 |
| 100 | 123 | 25 | 2.9 | 4.17e+06 | 0.000967 | 12 | – | – | c1ccc(-c2n/c(=N/C3CCCC3)sn2-c2ccccc2)cc1 |
| 106 | 127 | 27 | – | – | – | – | – | – | OCCC/N=c1/nc(-c2ccccc2)n(-c2ccccc2)s1 |
| 96 | 132 | 23 | – | – | – | – | – | – | C/N=c1/nc(-c2ccccc2)n(-c2cccc(C)c2)s1 |
| 104 | 106 | 66 | – | – | – | – | – | – | c1ccc(/N=c2/nc(-c3ccccc3)n(-c3ccccc3)s2)cc1 |
| 99 | 116 | 66 | – | – | – | – | – | – | Cc1cccc(-n2s/c(=N\Cc3ccccc3)nc2-c2ccccc2)c1 |
| 96 | 107 | 89 | – | – | – | – | – | – | Cc1cccc(-n2s/c(=N\c3ccccc3)nc2-c2ccccc2)c1 |
| 97 | 126 | 29 | – | – | – | – | – | – | CCC/N=c1/nc(-c2ccccc2)n(-c2cccc(C)c2)s1 |
| 97 | 142 | 29 | – | – | – | – | – | – | Cc1cccc(-n2s/c(=N/CCCO)nc2-c2ccccc2)c1 |
| 97 | 126 | 23 | – | – | – | – | – | – | CC(C)/N=c1/nc(-c2ccccc2)n(-c2ccccc2)s1 |
| 101 | 126 | 27 | – | – | – | – | – | – | CCCC/N=c1/nc(-c2ccccc2)n(-c2ccccc2)s1 |
| 99 | 114 | 36 | – | – | – | – | – | – | CCCC/N=c1/nc(-c2ccccc2)n(-c2cccc(C)c2)s1 |
| 99 | 134 | 20 | – | – | – | – | – | – | CC/N=c1/nc(-c2ccccc2)n(-c2ccccc2)s1 |
| 96 | 101 | 35 | – | – | – | – | – | – | Cc1cccc(-n2s/c(=N/C3CCCC3)nc2-c2ccccc2)c1 |
| 97 | 122 | 16 | – | 5.83e+06 | 0.000933 | – | 2 | 12.4 | C/N=c1\nc(C2C=CC=CC2)n(C2C=CC=CC2)s1 (configuration not stated) |
| 100 | 121 | 29 | – | – | – | – | – | – | Cc1cccc(-n2s/c(=N\C(C)C)nc2-c2ccccc2)c1 |
| 98 | 135 | 26 | – | – | – | – | – | – | CCC/N=c1/nc(-c2ccccc2)n(-c2ccccc2)s1 |
